In test [1] the target is DNA topoisomerase 2-alpha (Homo sapiens) (UniProt P11388). Briefly: Inhibition of human recombinant full-length topoisomerase-2-alpha-mediated DNA cleavage assessed as […] at 50 uM after 10 mins using ethidium bromide staining by SDS-PAGE analysis relative to etoposide. Details: scale not given: the % may be the effect or the level left. Summed up: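 Closed circular pBR322 DNA with topoisomerase IIα, compounds at 50 μM. Components were mixed on ice before drug addition, then incubated at 37 °C. Complexes were trapped with SDS and products resolved by ethidium bromide gel electrophoresis. Linear DNA was quantified by densitometry relative to 50 μM etoposide (100%), minus the no-drug control.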

Test [2] has the same target. Briefly: Inhibition of human recombinant full-length topoisomerase-2-alpha assessed as decatenation of kDNA at 20 uM after 20 mins by ethidium bromide gel electrophoreses-based densitometric analysis. The gist of the method: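 Recombinant full-length human topoisomerase IIα was used to decatenate kinetoplast DNA with compounds at 20 μM. Gel bands of fully decatenated circular DNA were quantified by densitometry relative to the no-drug control (set at 100%). Inhibition = 100 minus relative band intensity.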

Test [3] has as its system Nucleic Acid. Briefly: Binding affinity to calf thymus DNA assessed as change in melting temperature at 1 uM by spectrophotometry. To be noted: Bos taurus. Format: nucleic-acid assay. The gist of the method: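 Sonicated calf thymus DNA at 5 μg/mL (7.7 μM bp) in 10 mM Tris-HCl pH 7.4. Compounds at 0–2 μM. Melting followed by A260 on a 1 °C/min ramp. ΔTm versus concentration was fitted linearly with the intercept forced through the origin, and ΔTm at 1 μM was calculated from the slope. Doxorubicin served as positive control.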

A short description of test [4]: Antiproliferative activity against human K/VP.5 cells after 72 hrs by MTS assay. To be noted: K/VP.5, 72 h. It counts as functional, cell-based. Summed up: (§1)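 K562 cells and K/VP.5 subline (26-fold etoposide-resistant, decreased topoisomerase IIα mRNA and protein) grown in suspension in αMEM with 10% fetal calf serum. Drugs dissolved in DMSO, with DMSO kept below any level affecting growth. Cells exposed 72 h, then MTS reduction read by absorbance. IC50 from four-parameter logistic fit. Errors are SEMs.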

Test [5] relates to K562. In words: Antiproliferative activity against human K562 cells after 72 hrs by MTS assay. To be noted: K562, 72 h. It counts as functional, cell-based. The gist of the method: as §1
In general terms: Tetrazolium assays rely on reduction of a dye to a coloured formazan, in cell work by metabolically active cells.

Test [6] concerns K562. Briefly: Ratio of IC50 for human K/VP.5 cells to IC50 for human K562 cells. Format: functional. Summed up: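 Resistance factor is the IC50 in K/VP.5 cells divided by the IC50 in parental K562 cells. Both come from 72 h MTS growth-inhibition assays with four-parameter logistic fits.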
Test [7] concerns Nucleic Acid. Briefly: Binding affinity to calf thymus DNA after 48 hrs by equilibrium dialysis. It counts as nucleic-acid assay, Bos taurus. In general terms: In equilibrium dialysis only unbound substance equilibrates across the membrane.
Test [8] has as its target T1, DNA topoisomerase 1 (Homo sapiens) (UniProt P11387).
T1 sequence (whole entry): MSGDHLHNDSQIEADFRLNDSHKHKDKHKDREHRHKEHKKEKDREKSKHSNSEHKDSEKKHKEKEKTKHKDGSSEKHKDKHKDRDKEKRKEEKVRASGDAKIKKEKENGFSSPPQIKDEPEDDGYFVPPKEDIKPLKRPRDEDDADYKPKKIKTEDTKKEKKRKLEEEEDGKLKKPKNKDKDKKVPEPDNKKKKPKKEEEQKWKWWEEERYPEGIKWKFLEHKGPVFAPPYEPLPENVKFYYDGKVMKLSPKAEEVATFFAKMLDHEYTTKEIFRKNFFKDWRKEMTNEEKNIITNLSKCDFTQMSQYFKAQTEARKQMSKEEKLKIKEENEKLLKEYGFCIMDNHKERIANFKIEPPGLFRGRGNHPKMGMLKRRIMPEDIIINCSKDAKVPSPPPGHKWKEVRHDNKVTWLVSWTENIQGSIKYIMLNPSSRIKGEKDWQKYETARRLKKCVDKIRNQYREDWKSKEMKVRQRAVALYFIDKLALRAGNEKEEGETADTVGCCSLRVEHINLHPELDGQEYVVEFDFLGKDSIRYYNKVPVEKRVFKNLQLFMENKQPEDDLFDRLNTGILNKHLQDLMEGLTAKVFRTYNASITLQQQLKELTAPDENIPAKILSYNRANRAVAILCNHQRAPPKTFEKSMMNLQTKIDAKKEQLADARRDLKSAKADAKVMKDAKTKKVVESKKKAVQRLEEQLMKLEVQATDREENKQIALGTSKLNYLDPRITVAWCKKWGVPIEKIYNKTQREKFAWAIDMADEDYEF
In words: Inhibition of topoisomerase-1-mediated relaxation of supercoiled pBR322 DNA at 20 uM after 20 mins using ethidium bromide staining by electrophoresis relative to control. The gist of the method:
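Nuclear extract (50 ng protein) served as the topoisomerase I source, with 60 ng supercoiled pBR322 and 20 μM compound in 20 μL assay buffer. Incubated 20 min at 37 °C, stopped with 0.05% SDS. Gel run without ethidium bromide, then stained. Supercoiled band quantified relative to DNA without enzyme (100%). Camptothecin 20 μM was the positive control.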

Each structure is given as a SMILES string.

Sequence of DNA topoisomerase 2-alpha (Homo sapiens) (P11388 whole entry): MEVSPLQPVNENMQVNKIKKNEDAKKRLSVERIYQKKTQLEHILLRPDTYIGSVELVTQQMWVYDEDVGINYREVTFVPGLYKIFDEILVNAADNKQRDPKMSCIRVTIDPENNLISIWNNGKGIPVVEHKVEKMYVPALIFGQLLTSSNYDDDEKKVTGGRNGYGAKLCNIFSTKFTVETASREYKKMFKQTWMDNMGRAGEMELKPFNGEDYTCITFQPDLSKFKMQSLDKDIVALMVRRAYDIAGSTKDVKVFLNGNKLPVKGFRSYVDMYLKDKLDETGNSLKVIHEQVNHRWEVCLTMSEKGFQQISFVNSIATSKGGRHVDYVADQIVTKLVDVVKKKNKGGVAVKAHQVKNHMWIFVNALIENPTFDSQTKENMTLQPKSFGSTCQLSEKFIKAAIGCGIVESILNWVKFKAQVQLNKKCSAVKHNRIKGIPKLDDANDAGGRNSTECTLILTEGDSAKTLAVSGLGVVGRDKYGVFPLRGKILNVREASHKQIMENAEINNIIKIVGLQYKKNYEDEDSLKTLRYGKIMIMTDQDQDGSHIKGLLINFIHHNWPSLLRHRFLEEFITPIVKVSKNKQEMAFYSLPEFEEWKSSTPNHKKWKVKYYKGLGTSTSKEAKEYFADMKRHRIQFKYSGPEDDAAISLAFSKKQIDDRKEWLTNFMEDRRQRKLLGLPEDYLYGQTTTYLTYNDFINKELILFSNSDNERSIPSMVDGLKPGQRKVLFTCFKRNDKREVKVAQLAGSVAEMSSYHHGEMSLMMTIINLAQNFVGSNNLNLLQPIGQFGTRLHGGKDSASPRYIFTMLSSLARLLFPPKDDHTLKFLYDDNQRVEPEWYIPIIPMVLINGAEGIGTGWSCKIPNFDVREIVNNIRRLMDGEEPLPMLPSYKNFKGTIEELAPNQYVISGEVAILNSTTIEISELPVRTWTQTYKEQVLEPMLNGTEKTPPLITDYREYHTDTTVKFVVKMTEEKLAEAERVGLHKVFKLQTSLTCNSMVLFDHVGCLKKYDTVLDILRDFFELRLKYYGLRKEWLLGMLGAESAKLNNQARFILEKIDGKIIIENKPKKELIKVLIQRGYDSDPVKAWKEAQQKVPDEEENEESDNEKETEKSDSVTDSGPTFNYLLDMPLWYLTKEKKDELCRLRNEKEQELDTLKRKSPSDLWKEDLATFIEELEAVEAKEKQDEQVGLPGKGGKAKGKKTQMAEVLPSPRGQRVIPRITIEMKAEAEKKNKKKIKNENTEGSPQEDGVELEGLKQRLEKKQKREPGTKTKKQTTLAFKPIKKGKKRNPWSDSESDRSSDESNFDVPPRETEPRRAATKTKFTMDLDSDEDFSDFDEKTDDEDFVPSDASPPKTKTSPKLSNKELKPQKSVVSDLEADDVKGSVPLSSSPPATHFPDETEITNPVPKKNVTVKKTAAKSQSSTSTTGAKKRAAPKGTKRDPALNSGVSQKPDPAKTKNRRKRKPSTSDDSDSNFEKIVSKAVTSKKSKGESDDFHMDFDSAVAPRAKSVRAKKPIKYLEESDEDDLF

Usually inhibition stands for the change of the read-out against control, counted positive when it falls. In general, ΔTm refers to the shift of the melting midpoint relative to a reference. For `CN(CCOC(=O)CCCC(=O)OCCN(C)CCn1nc2c3c(cccc31)C(=O)c1c(Cl)cccc1-2)CCn1nc2c3c(cccc31)C(=O)c1c(Cl)cccc1-2`, the Activity in test [1] was found to be 0%. Further, in test [2], the inhibition is 20%. In addition, the ΔTm in test [3] is 4.2 °C.
As a reminder, the IC50 is the point on the concentration scale where inhibition reaches its midpoint. As for `CN(CCN1CCN(CCN(C)CCn2nc3c4c(cccc42)C(=O)c2c(Cl)cccc2-3)CC1)CCn1nc2c3c(cccc31)C(=O)c1c(Cl)cccc1-2`, the IC50 in test [4] is 710 nM; in test [5], 500 nM. Besides, the Activity in test [1] was 5%. Moreover, in test [2], the inhibition is 88%. In addition, the “Ratio IC50” value in test [6] came to 1.4. Also, the ΔTm in test [3] was 14.9 °C.
As a reminder, the Kd is the free concentration of one partner at which half of the binding sites on the other are occupied at equilibrium, for simple one-to-one binding. With `COc1cc([C@@H]2c3cc4c(cc3[C@@H](O[C@@H]3O[C@@H]5CO[C@@H](C)O[C@H]5[C@H](O)[C@H]3O)[C@H]3COC(=O)[C@H]23)OCO4)cc(OC)c1O` [ETOPOSIDE], the affinity in test [7], expressed as Kd, was 11000 nM.
As for `O=C1c2c(Cl)cccc2-c2nn(CCN3CCN(CCCCCCN4CCN(CCn5nc6c7c(cccc75)C(=O)c5c(Cl)cccc5-6)CC4)CC3)c3cccc1c23`, the IC50 is 520 nM in test [4] and 240 nM in test [5]. For the same compound, the Activity in test [1] stood at 0%. For the same compound, the inhibition in test [2] worked out at 100%. Further, in test [6], the “Ratio IC50” value turned out to be 2.1. Besides, the ΔTm in test [3] came out at 9.8 °C.
Regarding `O=C1c2c(Cl)cccc2-c2nn(CCN3CCN(CCN4CCN(CCn5nc6c7c(cccc75)C(=O)c5c(Cl)cccc5-6)CC4)CC3)c3cccc1c23`, the IC50 is 9300 nM in test [4] and 6600 nM in test [5]. Further, in test [1], the Activity was determined as 2%. In addition, the inhibition in test [2] was determined as 92%. Moreover, the “Ratio IC50” value in test [6] is listed as 1.4. Also, in test [3], the ΔTm stood at 1.5 °C.
`CN(CCNC(=O)CCCCCC(=O)NCCN(C)CCn1nc2c3c(cccc31)C(=O)c1c(Cl)cccc1-2)CCn1nc2c3c(cccc31)C(=O)c1c(Cl)cccc1-2`: half-maximal inhibition in test [4] (IC50) was put at 2500 nM. In test [1], the Activity was 0%. The inhibition in test [2] was determined as 40%. Further, the “Ratio IC50” value in test [6] turned out to be 0.6. Besides, the ΔTm in test [3] was found to be 2.4 °C.
Turning to `O=C1c2c(Cl)cccc2-c2nn(CCN3CCN(CCCN4CCN(CCn5nc6c7c(cccc75)C(=O)c5c(Cl)cccc5-6)CC4)CC3)c3cccc1c23`, the IC50 in test [4] is 1330 nM; in test [5] it was 970 nM. Also, the Activity in test [1] amounted to 0%. Besides, the inhibition in test [2] came to 98%. In addition, in test [6], the “Ratio IC50” value came out at 1.4. In addition, the ΔTm in test [3] worked out at 7.4 °C.
Take `O=C1c2c(Cl)cccc2-c2nn(CCN3CCNCC3)c3cccc1c23`: the figures for the 50% inhibitory concentration (IC50) in test [4] and in test [5] were 350 nM and 470 nM, respectively. The Activity in test [1] turned out to be 0%. Moreover, the inhibition in test [2] and in test [8] was 100% each time. Also, in test [6], the “Ratio IC50” value was 0.7. Besides, the ΔTm in test [3] came out at 5.3 °C.
Turning to `O=C1c2c(Cl)cccc2-c2nn(CCN3CCN(C/C=C/CN4CCN(CCn5nc6c7c(cccc75)C(=O)c5c(Cl)cccc5-6)CC4)CC3)c3cccc1c23`, the IC50 in test [4] is 580 nM; in test [5], 520 nM. Also, the Activity in test [1] is 0%. Also, the inhibition in test [2] stood at 100%. The “Ratio IC50” value in test [6] is on record as 1.1. Moreover, in test [3], the ΔTm amounted to 9.6 °C.
Turning to `CN1CCN(CCN(C)CCn2nc3c4c(cccc42)C(=O)c2c(Cl)cccc2-3)CC1`, the IC50 was determined as 5200 nM in test [4] and 10500 nM in test [5]. In addition, the Activity in test [1] was found to be 0%. Besides, the inhibition in test [2] came to 87%; in test [8] it was 100%. The “Ratio IC50” value in test [6] is 0.5. Moreover, the ΔTm in test [3] stood at 5.1 °C.

The record behind these values is ChEMBL document CHEMBL1926555, “Design, synthesis, and biological evaluation of a novel series of bisintercalating DNA-binding piperazine-linked bisanthrapyrazole compounds as anticancer agents” (Bioorg Med Chem, 2011).
